Compound activity (PubChem)
Hits are enriched below; roughly 7.1% of the tested compounds scored in any of these assays.
Cav32 inh = human Cav3.2 channel inhibition, primary screen | O95180 | Cav3.2-expressing cells, Fluo-4 calcium fluorescence FDSS; hits give low values | B-score at 10 µM | actives 4% (n = 100,000) | AID 449739;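 active means single-dose well whose peak fluorescence ratio is a statistical outlier from its plate by either plate-standardised score or position-corrected B-score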
HCT116 bCat-KO = beta-catenin-lacking colon tumor cell growth suppression | HCT116 beta-catenin knockout viability, CellTiter-Glo, 60 h; hits give low values | viability, % at 10 µM | actives 1.5% (n = 140,000);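 active means viability at or under a set limit, the compound median less 4 SD, cut at about 6% in these data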;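 further: 0% = Hyamine 1622 control at 20 µM and 100% = untreated cell control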
HUVEC prolif 384 = human endothelial cell proliferation inhibition | HUVEC proliferation, CellTiter-Glo luminescence, 72 h; hits give low values | AID 648 | viability, % at 10 µM (by protocol) | actives 1.1% (n = 86,000);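 active means viability at or below 30%; inactive means viability above 30%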;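 further: 100% = median luminescence of DMSO-only cell control wells on each plate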
H69AR growth 86K = growth inhibitors of human H69AR lung tumor cells; H69AR lung tumor viability, ATP luminescence, 72 h; hits give low values; viability, % at 10 µM; actives 6% (n = 85,000);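 active means viability at or below 40%; inactive means viability above 40%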;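 further: multidrug resistant small cell line overexpressing MRP-1 efflux transporter; 100% = mean luminescence of untreated control wells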
Fibroblast inh = blocks proliferation of human lung fibroblasts; LL 47 human lung fibroblast viability, ATP luminescence; hits give low values; viability, % at 10 µM; actives 1.1% (n = 85,000);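 active means viability at or below 50% in the single dose screen; inactive means viability above 50%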;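 further: compound exposure lasted 72 h before the ATP readout; 100% = median luminescence of untreated cell-only wells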
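Assay system: human lung fibroblast line LL 47, low passage. Input: 1,150 fibroblasts seeded per well. Times: overnight cell rest, 72 h compound treatment at 37 °C. Evaluation: % viability of median cell-only signal. Technique: luminescent ATP detection, CellTiter-Glo. Control set: cell-only wells, no compound.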
HCT116 PTEN-null = PTEN-deleted cell growth suppression. viability, % at 10 µM. actives 1.2% (n = 140,000). HCT116 PTEN-null viability, CellTiter-Glo, 60 h; hits give low values. AID 827;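 active means viability at or below a set limit, 4 SD under the median of all tested compounds, cut at about 3.7% in these data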;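 further: PTEN knockout HCT116 line with beta catenin targeted HCT116 as companion control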
* hit, by the source's call.

For CCCCCCNC(=O)C(C#N)c1nc2ccccc2nc1N1CCOCC1 (centres undefined) the results were Cav32 inh -3.3, HCT116 bCat-KO 88, HUVEC prolif 384 88, H69AR growth 86K 76, Fibroblast inh 105 and HCT116 PTEN-null 86.
CCCC(=O)Nc1ccc(C(=O)N/N=C/c2ccc([N+](=O)[O-])o2)cc1 was read as HCT116 bCat-KO 2.7* and HCT116 PTEN-null 1.9*.
For Cc1ccc(NC(=O)CN2CCC(NC(=O)Cc3ccccc3)CC2)c(C)c1 the results were HCT116 bCat-KO 95 and HCT116 PTEN-null 102.
For CCCCC1NC(=S)N(C2CCCCC2)C1=O (centres undefined) the results were HCT116 bCat-KO 89 and HCT116 PTEN-null 89.
Screening COc1cc2c(cc1OC)C(C)N(C(=O)CCN1C(=O)C3C4C=CC(C4)C3C1=O)CC2 (centres undefined) returned HCT116 bCat-KO 83, HUVEC prolif 384 109, H69AR growth 86K 86, Fibroblast inh 105 and HCT116 PTEN-null 83.
`Clc1cccc(-c2ccc(C=Nc3ccc(N4CCOCC4)cc3)o2)c1` gave HCT116 bCat-KO 89 and HCT116 PTEN-null 90.
For CCN(CC)CCC(=O)Nc1ccc2c(c1)N(C(=O)CN(CC)CC)c1ccccc1CC2 the results were Cav32 inh 0.11, HCT116 bCat-KO 76, HUVEC prolif 384 90, H69AR growth 86K 76, Fibroblast inh 100 and HCT116 PTEN-null 81.
`COc1cc(Cc2ccc(N)c(OC)c2)ccc1N` gave HCT116 bCat-KO 91 and HCT116 PTEN-null 94.
`COc1ccccc1OCC(O)Cn1c(=N)n(Cc2ccccc2)c2ccccc21` (centres undefined) gave Cav32 inh -4.7, HCT116 bCat-KO 5.2*, HUVEC prolif 384 36, H69AR growth 86K 51, Fibroblast inh 60 and HCT116 PTEN-null 8.
For CC(C)NC(=O)CSc1nnc(C2CC2)n1-c1ccccc1 the results were Cav32 inh 0.84, HCT116 bCat-KO 95, HUVEC prolif 384 98, H69AR growth 86K 93, Fibroblast inh 104 and HCT116 PTEN-null 101.
CC(C)C(NS(=O)(=O)c1ccc2c(c1)OCCCO2)C(=O)O (centres undefined) was read as HCT116 bCat-KO 83 and HCT116 PTEN-null 87.
Cc1cccc(OCC(=O)N/N=C/c2cc([N+](=O)[O-])ccc2N2CCOCC2)c1 was read as HCT116 bCat-KO 71 and HCT116 PTEN-null 71.
Cc1cc(C(F)(F)F)n(-c2nc(C(=O)Nc3ccccc3Oc3ccccc3)cs2)n1 was read as Cav32 inh -4.4*, HCT116 bCat-KO 92 and HCT116 PTEN-null 84.
`CC1Cc2ccccc2N1C(=O)CSc1nc2c(c(=O)n(C)c(=O)n2C)n1Cc1ccc(F)cc1` (centres undefined) gave Cav32 inh 0.33, HUVEC prolif 384 50, H69AR growth 86K 11* and Fibroblast inh 30*.
For C/C=C/C(=O)OCC(=O)Nc1nc2ccc(C)cc2s1 the results were Cav32 inh 1.1, HCT116 bCat-KO 94, HUVEC prolif 384 94, H69AR growth 86K 29*, Fibroblast inh 101 and HCT116 PTEN-null 85.
CC1CCN(S(=O)(=O)c2cccc(C(=O)NCc3cccs3)c2)CC1 was read as Cav32 inh -7.3*, HCT116 bCat-KO 95, HUVEC prolif 384 123, H69AR growth 86K 103, Fibroblast inh 105 and HCT116 PTEN-null 95.
`COc1cc2cc(CN(Cc3cccs3)C(=S)Nc3ccccc3)c(=O)[nH]c2cc1OC` gave HCT116 bCat-KO 78 and HCT116 PTEN-null 70.
For Cc1ccccc1OCc1nc2ccccc2c(=O)n1/N=C/c1cn[nH]c1-c1ccccc1 the results were HCT116 bCat-KO 34 and HCT116 PTEN-null 31.
Cc1ccc2cc(CN(Cc3ccco3)C(=O)NC3CCCCC3)c(=O)[nH]c2c1C was read as Cav32 inh -4.4*, HCT116 bCat-KO 59, HUVEC prolif 384 88, H69AR growth 86K 84, Fibroblast inh 94 and HCT116 PTEN-null 63.
`COC(=O)c1ccccc1NC(=S)NC(NC(=O)c1ccccc1[N+](=O)[O-])C(Cl)(Cl)Cl` (centres undefined) gave Cav32 inh -8.5*, HCT116 bCat-KO 102 and HCT116 PTEN-null 96.
Screening Cc1cc(N2CCN(S(=O)(=O)c3ccccc3)CC2)c2ccccc2n1 returned Cav32 inh -0.03, HCT116 bCat-KO 63, HUVEC prolif 384 89, H69AR growth 86K 90, Fibroblast inh 98 and HCT116 PTEN-null 71.
COc1ccc(-n2c(SCCC#N)nnc2-c2cc(Cl)ccc2OC)cc1Cl was read as Cav32 inh -4.3*, HCT116 bCat-KO 18, HUVEC prolif 384 51, H69AR growth 86K 24*, Fibroblast inh 62 and HCT116 PTEN-null 12.
`N#CC1=C(N)S[C@@H](C(=O)c2ccc(F)cc2)[C@@H]1c1cccs1` gave Cav32 inh -4.7*, HCT116 bCat-KO 61, HUVEC prolif 384 101, H69AR growth 86K 68, Fibroblast inh 88 and HCT116 PTEN-null 76.
CCn1c(C(=O)N2CCC(C(=O)NCCCSC3CCCCC3)CC2)cc2sccc21 was read as Cav32 inh -7*, HCT116 bCat-KO 56, HUVEC prolif 384 65, H69AR growth 86K 61, Fibroblast inh 88 and HCT116 PTEN-null 59.
For COc1ccc(-c2noc(CSc3nnc(Cc4ccccc4)n3-c3cccc(C)c3)n2)cc1OC the results were Cav32 inh -5.5*, HCT116 bCat-KO 86, HUVEC prolif 384 99, H69AR growth 86K 56, Fibroblast inh 95 and HCT116 PTEN-null 73.
`[O-][n+]1c2c(c3c4non(O)c4ccc31)CCCC2` gave Cav32 inh -6.8*, HCT116 bCat-KO 91, HUVEC prolif 384 57, H69AR growth 86K 93, Fibroblast inh 103 and HCT116 PTEN-null 98.
`Cc1cc(NC(=O)c2noc3c2CCCC3)nn1Cc1ccc(Cl)cc1` gave Cav32 inh -4.8*, HCT116 bCat-KO 24, HUVEC prolif 384 99, H69AR growth 86K 101, Fibroblast inh 112 and HCT116 PTEN-null 43.
Screening O=C(NC(=S)NCc1ccccc1)c1ccccc1F returned Cav32 inh -0.69, HCT116 bCat-KO 98 and HCT116 PTEN-null 91.
For Cc1ccc(OCc2nnc(SCc3nc4ccccc4[nH]3)n2Cc2ccco2)cc1 the results were Cav32 inh -8.5*, HCT116 bCat-KO 34, HUVEC prolif 384 85, H69AR growth 86K 91, Fibroblast inh 92 and HCT116 PTEN-null 42.
`C=CC[C@]12CC=CC(=O)[C@@]1(O)O[C@H](c1ccc(OC)c(OC)c1)[C@H]2C` gave Cav32 inh 0.15.
CN(C)CCNc1oc(COc2ccc(-c3ccccc3)cc2)nc1C#N was read as Cav32 inh -2.4, HCT116 bCat-KO 88, HUVEC prolif 384 40, H69AR growth 86K 15*, Fibroblast inh 45* and HCT116 PTEN-null 75.
CCOC(=O)C(C(=O)OCC)C(C(=O)OCC)N1CCOCC1 (centres undefined) was read as Cav32 inh 2.1, HCT116 bCat-KO 1.2*, HUVEC prolif 384 2.9*, H69AR growth 86K 0.7*, Fibroblast inh 1.9* and HCT116 PTEN-null 1.7*.
